≈ marks a conversion by molar mass, not a printed value. Calls of active or inactive are those of the source. No cut-off for these calls is given here.
Experiments:
[1] = Inhibition of HIV1 HXB2 gp120-mediated cell to cell fusion using human MAGI-CCR5 cells as indicator cells and Env/Tat-expressing HL2/3 cells as effector cells preincubated with MAGI-CCR5 cells for 1 hr followed by HL2/3 cells addition by beta-galactosidase reporter gene assay; settings: Human immunodeficiency virus 1, HXB2
[2] = Inhibition of HIV1 reverse transcriptase by colorimetric assay; design: species or system Human immunodeficiency virus 1
How it was run: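 HIV-1 reverse transcriptase activity measured with a commercial colorimetric reverse transcriptase kit, following the maker's instructions.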

[3] = Aqueous solubility of the compound at 1 to 100 uM in PBS at pH 7.4 after 2 hrs by turbidimetric analysis; assay type: physicochemical
How it was run: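 DMSO stocks diluted 1:100 into phosphate-buffered saline pH 7.4, giving 1, 3, 10, 30 and 100 µM final in 1% DMSO. Seven replicate wells per concentration, incubated 2 h at 37 °C, absorbance read at 620 nm. Solubility taken as the concentration giving absorbance above the 1% DMSO vehicle.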

[4] = Apparent permeability from apical to basolateral side in human Caco2 cells at 10 uM at pH 7.4 by LC-MS/MS analysis; assay type: ADME, cell-based; settings: Caco-2, pH 7.4
How it was run: (§1)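 Caco-2 cells, passage 40-60, seeded on Transwell inserts at 1 x 10^5 cells/cm2 and grown 20 days in DMEM. Monolayers equilibrated 40 min in HBSS. Donor: compound at 10 µM final, 1% DMSO, in HBSS pH 7.4 with lucifer yellow as integrity marker. Sampled at 120 min, A-B and B-A, in duplicate, by LC-MS/MS. Papp = (dQ/dt)/(C0 × A); efflux ratio = Papp(B-A)/Papp(A-B).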

[5] = Apparent permeability from basolateral to apical side in human Caco2 cells at 10 uM at pH 7.4 by LC-MS/MS analysis; assay type: ADME, cell-based; settings: Caco-2, pH 7.4; how it was run: as §1
[6] = Inhibition of CYP1A in human liver microsomes using ethoxyresorufin as substrate after 5 mins in presence of NADPH by LC-MS/MS analysis
[7] = Cytotoxicity against human TZM-bl cells incubated for 3 days by XTT assay; assay type: cell-based; settings: TZM-bl cells
How it was run: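 TZM-bl cells, 1 x 10^4/well, cultured overnight at 37 °C. Compounds added at graded concentrations for three days.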

[8] = Cytotoxicity against human MT2 cells incubated for 4 days by XTT assay; assay type: cell-based; settings: MT2 cells
How it was run: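 Run alongside the MT-2 multicycle infection assay. Compound at graded concentrations mixed with an equal volume of MT-2 cells (10^5 cells/ml). Medium replaced next day and culture continued four days.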

[9] = Metabolic stability in human liver microsomes assessed as compound remaining at 45 mins in presence of NADPH by LC-MS/MS analysis; assay type: ADME, microsome; settings: read-out: Stability
[10] = Intrinsic clearance in human liver microsomes assessed per mg protein in presence of NADPH by LC-MS/MS analysis; assay type: ADME, microsome; settings: read-out: CLH
[11] = Unbound fraction in human plasma at 5 uM by LC-MS/MS based equilibrium dialysis; assay type: ADME, cell-free
[12] = molecular target: Cytochrome P450 2C19 (Homo sapiens, UniProt P33261); assay: Inhibition of CYP2C19 in human liver microsomes using mephenytoin as substrate after 60 mins in presence of NADPH by LC-MS/MS analysis; assay type: ADME
Chain of Cytochrome P450 2C19 (P33261 whole entry): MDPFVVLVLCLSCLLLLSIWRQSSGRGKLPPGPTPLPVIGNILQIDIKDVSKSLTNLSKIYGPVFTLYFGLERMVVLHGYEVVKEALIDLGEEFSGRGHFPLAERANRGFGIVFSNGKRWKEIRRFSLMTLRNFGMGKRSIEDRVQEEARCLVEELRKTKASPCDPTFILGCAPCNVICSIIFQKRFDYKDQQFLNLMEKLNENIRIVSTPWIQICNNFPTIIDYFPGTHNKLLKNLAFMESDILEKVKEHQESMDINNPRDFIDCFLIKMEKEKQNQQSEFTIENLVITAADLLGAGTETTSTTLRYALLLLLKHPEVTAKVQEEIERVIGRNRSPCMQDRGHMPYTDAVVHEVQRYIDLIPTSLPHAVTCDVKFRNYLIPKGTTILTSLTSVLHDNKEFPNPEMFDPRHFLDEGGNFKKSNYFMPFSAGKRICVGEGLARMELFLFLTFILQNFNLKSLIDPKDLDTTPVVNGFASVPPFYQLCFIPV

[13] = molecular target: Cytochrome P450 3A4 (Homo sapiens, UniProt P08684); assay: Inhibition of CYP3A4 in human liver microsomes using midazolam as substrate after 5 mins in presence of NADPH by LC-MS/MS analysis; assay type: ADME
Chain of Cytochrome P450 3A4 (P08684 whole entry): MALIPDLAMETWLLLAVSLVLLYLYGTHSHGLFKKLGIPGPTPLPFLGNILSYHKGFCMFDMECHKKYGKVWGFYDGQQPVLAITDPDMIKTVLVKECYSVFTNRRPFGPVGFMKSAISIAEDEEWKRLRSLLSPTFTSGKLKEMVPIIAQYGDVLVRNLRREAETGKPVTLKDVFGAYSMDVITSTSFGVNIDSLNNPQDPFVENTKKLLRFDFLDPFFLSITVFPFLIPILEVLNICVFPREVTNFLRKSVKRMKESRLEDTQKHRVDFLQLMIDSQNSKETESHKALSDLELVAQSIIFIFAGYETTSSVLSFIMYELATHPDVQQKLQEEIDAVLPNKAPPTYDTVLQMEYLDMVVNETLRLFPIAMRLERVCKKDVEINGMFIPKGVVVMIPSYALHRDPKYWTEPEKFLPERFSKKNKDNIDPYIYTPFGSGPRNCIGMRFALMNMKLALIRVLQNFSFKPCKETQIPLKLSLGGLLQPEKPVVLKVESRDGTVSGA

[14] = molecular target: Cytochrome P450 2D6 (Homo sapiens, UniProt P10635); assay: Inhibition of CYP2D6 in human liver microsomes using dextromethorphan as substrate after 5 mins in presence of NADPH by LC-MS/MS analysis; assay type: ADME
Chain of Cytochrome P450 2D6 (P10635 whole entry): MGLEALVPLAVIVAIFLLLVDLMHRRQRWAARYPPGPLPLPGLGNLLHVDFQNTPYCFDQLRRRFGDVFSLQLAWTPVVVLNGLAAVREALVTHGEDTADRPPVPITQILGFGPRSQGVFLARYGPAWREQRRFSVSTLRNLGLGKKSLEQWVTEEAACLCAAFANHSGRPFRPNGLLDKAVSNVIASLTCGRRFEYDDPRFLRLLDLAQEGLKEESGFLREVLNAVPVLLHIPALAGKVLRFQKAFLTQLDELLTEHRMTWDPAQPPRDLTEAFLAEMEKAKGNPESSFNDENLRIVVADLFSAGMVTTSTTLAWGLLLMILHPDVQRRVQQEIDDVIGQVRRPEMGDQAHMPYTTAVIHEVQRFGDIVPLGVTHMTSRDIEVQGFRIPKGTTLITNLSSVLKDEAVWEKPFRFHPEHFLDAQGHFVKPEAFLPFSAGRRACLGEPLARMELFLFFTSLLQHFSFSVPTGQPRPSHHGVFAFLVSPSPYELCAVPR

[15] = molecular target: Cytochrome P450 2C9 (Homo sapiens, UniProt P11712); assay: Inhibition of CYP2C9 in human liver microsomes using tolbutamide as substrate after 60 mins in presence of NADPH by LC-MS/MS analysis; assay type: ADME
Chain of Cytochrome P450 2C9 (P11712 whole entry): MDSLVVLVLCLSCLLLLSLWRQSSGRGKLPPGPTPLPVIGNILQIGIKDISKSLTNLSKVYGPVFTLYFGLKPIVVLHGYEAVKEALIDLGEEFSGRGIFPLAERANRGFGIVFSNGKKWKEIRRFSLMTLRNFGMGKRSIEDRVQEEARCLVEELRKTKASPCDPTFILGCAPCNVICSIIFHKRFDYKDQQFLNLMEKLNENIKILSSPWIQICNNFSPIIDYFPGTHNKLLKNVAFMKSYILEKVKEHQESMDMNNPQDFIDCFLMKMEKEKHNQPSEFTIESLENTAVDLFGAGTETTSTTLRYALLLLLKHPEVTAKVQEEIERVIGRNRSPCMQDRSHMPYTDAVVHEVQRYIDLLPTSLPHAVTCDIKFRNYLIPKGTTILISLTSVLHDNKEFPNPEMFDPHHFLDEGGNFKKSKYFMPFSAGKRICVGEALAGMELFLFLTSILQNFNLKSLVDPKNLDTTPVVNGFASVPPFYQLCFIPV

[16] = molecular target: Voltage-gated inwardly rectifying potassium channel KCNH2 (Homo sapiens, UniProt Q12809); assay: Inhibition of human ERG expressed in CHO cells by patch clamp electrophysiology assay; assay type: cell-based
Chain of Voltage-gated inwardly rectifying potassium channel KCNH2 (Q12809 whole entry): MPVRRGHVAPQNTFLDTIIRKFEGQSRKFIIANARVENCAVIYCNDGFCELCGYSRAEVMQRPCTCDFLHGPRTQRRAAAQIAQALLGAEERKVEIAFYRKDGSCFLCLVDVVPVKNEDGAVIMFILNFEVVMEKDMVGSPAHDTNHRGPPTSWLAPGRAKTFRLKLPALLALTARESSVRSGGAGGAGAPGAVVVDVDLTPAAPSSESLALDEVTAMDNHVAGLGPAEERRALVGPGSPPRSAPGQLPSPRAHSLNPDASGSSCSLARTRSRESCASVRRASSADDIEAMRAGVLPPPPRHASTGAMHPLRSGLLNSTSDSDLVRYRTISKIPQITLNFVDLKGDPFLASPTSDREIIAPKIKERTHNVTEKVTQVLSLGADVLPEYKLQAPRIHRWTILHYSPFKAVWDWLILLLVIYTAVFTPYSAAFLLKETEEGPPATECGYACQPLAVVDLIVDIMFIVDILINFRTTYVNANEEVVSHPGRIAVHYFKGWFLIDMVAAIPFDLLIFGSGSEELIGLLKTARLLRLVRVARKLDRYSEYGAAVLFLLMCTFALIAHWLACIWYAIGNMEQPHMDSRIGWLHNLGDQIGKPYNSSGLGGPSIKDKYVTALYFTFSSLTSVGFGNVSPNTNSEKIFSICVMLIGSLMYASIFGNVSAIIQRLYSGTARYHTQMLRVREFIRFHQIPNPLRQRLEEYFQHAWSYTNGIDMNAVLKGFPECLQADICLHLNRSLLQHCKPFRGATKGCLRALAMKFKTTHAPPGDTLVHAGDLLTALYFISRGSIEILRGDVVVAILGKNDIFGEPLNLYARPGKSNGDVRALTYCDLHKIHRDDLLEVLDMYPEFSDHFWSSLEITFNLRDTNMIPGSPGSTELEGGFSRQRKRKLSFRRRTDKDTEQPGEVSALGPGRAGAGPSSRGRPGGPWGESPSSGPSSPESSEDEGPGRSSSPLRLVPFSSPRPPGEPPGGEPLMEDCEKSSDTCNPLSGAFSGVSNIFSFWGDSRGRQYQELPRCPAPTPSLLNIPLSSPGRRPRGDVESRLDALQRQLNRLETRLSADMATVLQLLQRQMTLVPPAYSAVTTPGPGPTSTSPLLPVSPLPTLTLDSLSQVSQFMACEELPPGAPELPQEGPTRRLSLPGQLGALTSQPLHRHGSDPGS

[17] = system: Human immunodeficiency virus 1; assay: Antiviral activity against ENV pseudotyped CCR5-tropic HIV1 subtype C 225925-2, clone 22; assay type: functional; settings: Human immunodeficiency virus 1, subtype C 225925-2, clone 22
How it was run: (§2)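 Env-pseudotyped viruses made by co-transfecting HEK293T cells with an Env-deleted pSG3 backbone (8 µg) and an Env-expression plasmid (8 µg). Supernatants were harvested 2 days after transfection, filtered, titered and stored at −80 °C. They were used for single-cycle infection, and IC50 was taken from percent inhibition.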

[18] = system: Human immunodeficiency virus 1; assay: Antiviral activity against ENV pseudotyped CCR5-tropic HIV1 subtype D QA013.70I.ENV.M12; assay type: functional; settings: Human immunodeficiency virus 1, subtype D QA013.70I.ENV.M12; how it was run: as §2
[19] = system: Human immunodeficiency virus 1; assay: Antiviral activity against ENV pseudotyped CCR5-tropic HIV1 subtype D QD435.100M.ENV.B5; assay type: functional; settings: Human immunodeficiency virus 1, subtype D QD435.100M.ENV.B5; how it was run: as §2
[20] = system: Human immunodeficiency virus 1; assay: Antiviral activity against HIV1 HXB2 pseudovirus infected in human TZM-bl cells assessed as inhibition of viral entry treated 1 hr post infection measured after 48 hrs by luciferase reporter gene assay; assay type: functional, cell-based
How it was run: (§3)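 TZM-bl cells, 1 x 10^4/well, cultured overnight at 37 °C, then infected with HXB2 Env pseudovirus. Plates spun 30 min at 2090 g at 4 °C, then held 90 min at 37 °C. Unbound virus washed off with PBS and fresh medium added. Compounds given at 10-15 times their IC50 at set times after infection. Cells lysed at 48 h and luciferase read. Two independent experiments, each in triplicate.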

[21] = system: Human immunodeficiency virus 1; assay: Antiviral activity against HIV1 HXB2 pseudovirus infected in human TZM-bl cells assessed as inhibition of viral entry treated 2 to 4 hrs post infection measured after 48 hrs by luciferase reporter gene assay; assay type: functional, cell-based; how it was run: as §3
[22] = system: Human immunodeficiency virus 1; assay: Antiviral activity against HIV1 HXB2 pseudovirus infected in human TZM-bl cells assessed as inhibition of viral entry treated 8 hrs post infection measured after 48 hrs by luciferase reporter gene assay; assay type: functional, cell-based; how it was run: as §3

SMILES	IC50 [1] [µM]	IC50 [2] [µM]	solubility kinetic at 2 h [3] [µM]	Papp A→B at 10 µM [4] [×10⁻⁶ cm/s]	Papp B→A at 10 µM [5] [×10⁻⁶ cm/s]	IC50 [6] [µM]	inhibition [20]	inhibition [21]	also measured
CC1(C)CC(NC(=O)C(=O)Nc2ccc(Cl)cc2)CC(C)(C)N1	2.9	> 300							
COc1cnc(-n2cnc(C)n2)c2[nH]cc(C(=O)C(=O)N3CCN(C(=O)c4ccccc4)CC3)c12			> 100	7.62	37.4	> 25			
Cc1nc(C(NC(=O)c2ccc(-c3ccc(Cl)cc3)[nH]2)C2CCCCN2)sc1CO (stereo not given)	6.1	47	65 (≈ 28.9 µg/mL)	2.31	31.3	> 25			CC50 at 72 h [7]: 23.6 µM; CC50 at 96 h [8]: 24.8 µM; remaining at […] [9]: 84%; microsomal CLint [10]: < 10 µL/min/mg; fraction unbound at 5 µM [11]: 0.114; IC50 [12]: > 25 µM; IC50 [13]: > 25 µM; IC50 [14]: > 25 µM; IC50 [15]: > 25 µM; IC50 [16]: 3.8 µM; IC50 [17]: 1.1 µM; IC50 [18]: 0.79 µM; IC50 [19]: 1.4 µM
COc1ccnc2[nH]cc(C(=O)C(=O)N3CCN(C(=O)c4ccccc4)C[C@H]3C)c12							Active	inactive	
Cc1nnc(C(=O)NC(C)(C)c2nc(C(=O)NCc3ccc(F)cc3)c(O)c(=O)n2C)o1									inhibition [22]: inactive
c1cc(CN2CCCNCCNCCCNCC2)ccc1CN1CCCNCCNCCCNCC1							Active	inactive	
